≈ marks a conversion by molar mass, not a printed value. Some results are limits rather than exact numbers.

Holding throughout (assay type): functional
Experiment [1] deals with Haemophilus influenzae. Put plainly: Antibacterial activity against rifampin-resistant Haemophilus influenzae RdRIF by broth microdilution method. A digest of the protocol:
(§1)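 MICs were determined by broth dilution following CLSI guidelines (approved standard M7-A7). The agents were rifampin, cefdinir and fosfomycin. Strains were routinely grown on chocolate II agar or in brain heart infusion broth with 2% defibrinated, lysed horse blood plus 15 μg/ml β-NAD+.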

Experiment [2] relates to Haemophilus influenzae. Put plainly: Antibacterial activity against Haemophilus influenzae MSC06663 by broth microdilution method. A digest of the protocol:
as §1
Background: Broth dilution looks for growth in wells or tubes with falling amounts of substance.

Experiment [3] concerns Haemophilus influenzae. Put plainly: Antibacterial activity against Haemophilus influenzae MSC06647 by broth microdilution method. A digest of the protocol: as §1
The subject of experiment [4] is Aggregatibacter aphrophilus. Put plainly: Antibacterial activity against Haemophilus paraphrophilus ATCC 29241 by broth microdilution method.
In experiment [5] the test system is Haemophilus influenzae. In words: Antibacterial activity against Haemophilus influenzae MSC02070 by broth microdilution method. A digest of the protocol: as §1
The test system of experiment [6] is Haemophilus influenzae. In words: Antibacterial activity against Haemophilus influenzae MSC07237 by broth microdilution method. An outline of the steps: as §1
The subject of experiment [7] is Haemophilus influenzae. In words: Antibacterial activity against Haemophilus influenzae MSC01869 by broth microdilution method. A digest of the protocol:
as §1

Another experiment relates to Aggregatibacter segnis. In words: Antibacterial activity against Haemophilus segnis ATCC 33393 by broth microdilution method.
The subject of experiment [8] is Haemophilus influenzae. Put plainly: Antibacterial activity against Haemophilus influenzae MSC07169 by broth microdilution method. A digest of the protocol: as §1
Experiment [9] concerns Haemophilus influenzae. In words: Antibacterial activity against Haemophilus influenzae MSC01363 by broth microdilution method. A digest of the protocol: as §1
Experiment [10] deals with Haemophilus influenzae. In words: Antibacterial activity against Haemophilus influenzae MSC07771 by broth microdilution method. A digest of the protocol: as §1
For experiment [11], the system named is Haemophilus influenzae. In words: Antibacterial activity against Haemophilus influenzae MSC06651 by broth microdilution method. A digest of the protocol:
as §1

Experiment [12] relates to Haemophilus influenzae. Put plainly: Antibacterial activity against Haemophilus influenzae MSC01432 by broth microdilution method. An outline of the steps: as §1
Experiment [13] has as its system Haemophilus influenzae. Put plainly: Antibacterial activity against Haemophilus influenzae MSC02104 by broth microdilution method.
The subject of experiment [14] is Haemophilus influenzae. In words: Antibacterial activity against Haemophilus influenzae MSC01855 by broth microdilution method. A digest of the protocol: as §1
The test system of experiment [15] is Haemophilus paraphrohaemolyticus. In words: Antibacterial activity against Haemophilus paraphrohaemolyticus ATCC 29237 by broth microdilution method.
Experiment [16] has as its system Haemophilus haemolyticus. Put plainly: Antibacterial activity against Haemophilus haemolyticus ATCC 33390 by broth microdilution method.
Experiment [17] relates to Aggregatibacter aphrophilus. Put plainly: Antibacterial activity against Haemophilus aphrophilus ATCC 33389 by broth microdilution method.
Experiment [18] has as its system Haemophilus influenzae. In words: Antibacterial activity against Haemophilus influenzae MSC01400 by broth microdilution method. A digest of the protocol: as §1
The test system of experiment [19] is Haemophilus influenzae. Put plainly: Antibacterial activity against Haemophilus influenzae MSC02022 by broth microdilution method. An outline of the steps: as §1
Experiment [20] relates to Haemophilus haemolyticus. In words: Antibacterial activity against Haemophilus haemolyticus MSC07286 by broth microdilution method.
The test system of experiment [21] is Haemophilus influenzae. Put plainly: Antibacterial activity against Haemophilus influenzae MSC02149 by broth microdilution method. A digest of the protocol: as §1
In experiment [22] the test system is Haemophilus parainfluenzae. Put plainly: Antibacterial activity against Haemophilus parainfluenzae ATCC 33392 by broth microdilution method.
In experiment [23] the test system is Haemophilus parahaemolyticus. Put plainly: Antibacterial activity against Haemophilus parahaemolyticus ATCC 10014 by broth microdilution method.
The test system of experiment [24] is Haemophilus influenzae. In words: Antibacterial activity against rifampin and cefdinir-resistant Haemophilus influenzae RdRIF/MSC06663 mutant by broth microdilution method. An outline of the steps: as §1
Experiment [25] deals with Haemophilus influenzae. In words: Antibacterial activity against rifampin and cefdinir-resistant Haemophilus influenzae RdRIF/MSC06651 mutant by broth microdilution method. A digest of the protocol:
as §1

The subject of experiment [26] is Haemophilus influenzae. Put plainly: Antibacterial activity against rifampin and cefdinir-resistant Haemophilus influenzae RdRIF/MSC06647 mutant by broth microdilution method. A digest of the protocol: as §1
Experiment [27] concerns Haemophilus influenzae. Put plainly: Antibacterial activity against Haemophilus influenzae Rd by broth microdilution method. An outline of the steps:
as §1

`CC1(C)S[C@@H]2[C@H](NC(=O)[C@H](N)c3ccccc3)C(=O)N2[C@H]1C(=O)O` [AMPICILLIN]: the MIC was found to be 0.25 µg/mL (≈ 0.715 µM) against Haemophilus influenzae [1]; 1 µg/mL (≈ 2.86 µM) against Haemophilus influenzae [2]; 2 µg/mL (≈ 5.72 µM) in the experiment on Haemophilus influenzae [3]; 0.25 µg/mL (≈ 0.715 µM) in experiment [4]; 8 µg/mL (≈ 22.9 µM) in the experiment with Haemophilus influenzae [5]; 4 µg/mL (≈ 11.4 µM) against Haemophilus influenzae [6]. Moreover, the MIC in the experiment with Haemophilus influenzae [7] is more than 64 µg/mL; against Aggregatibacter segnis, 0.5 µg/mL (≈ 1.43 µM); in the experiment with Haemophilus influenzae [8], 1 µg/mL (≈ 2.86 µM); against Haemophilus influenzae [9] it was 2 µg/mL (≈ 5.72 µM); with Haemophilus influenzae [10], 2 µg/mL (≈ 5.72 µM); against Haemophilus influenzae [11], 2 µg/mL (≈ 5.72 µM). In addition, the MIC is 1 µg/mL (≈ 2.86 µM) with Haemophilus influenzae [12]; more than 64 µg/mL against Haemophilus influenzae [13]; 4 µg/mL (≈ 11.4 µM) against Haemophilus influenzae [14]; 0.25 µg/mL (≈ 0.715 µM) in experiment [15]; 0.5 µg/mL (≈ 1.43 µM) in the experiment with Haemophilus haemolyticus [16]; 0.5 µg/mL (≈ 1.43 µM) in experiment [17]. Also, the MIC with Haemophilus influenzae [18] came to 8 µg/mL (≈ 22.9 µM); against Haemophilus influenzae [19], 1 µg/mL (≈ 2.86 µM); against Haemophilus haemolyticus [20], 2 µg/mL (≈ 5.72 µM); against Haemophilus influenzae [21], 8 µg/mL (≈ 22.9 µM); in experiment [22], 0.5 µg/mL (≈ 1.43 µM); in experiment [23], 0.25 µg/mL (≈ 0.715 µM).

With `C=CC1=C(C(=O)O)N2C(=O)[C@@H](NC(=O)/C(=N\O)c3csc(N)n3)[C@H]2SC1` [CEFDINIR], the MIC in the experiment with Haemophilus influenzae [1] was determined as 0.25 µg/mL (≈ 0.632 µM); against Haemophilus influenzae [2], 2 µg/mL (≈ 5.06 µM); against Haemophilus influenzae [24], 8 µg/mL (≈ 20.2 µM); with Haemophilus influenzae [3], 1 µg/mL (≈ 2.53 µM); in experiment [4] it was 0.06 µg/mL (≈ 0.152 µM); against Haemophilus influenzae [5] it was 8 µg/mL (≈ 20.2 µM). The MIC in the experiment on Haemophilus influenzae [6] turned out to be 16 µg/mL (≈ 40.5 µM); in the experiment with Haemophilus influenzae [7], 8 µg/mL (≈ 20.2 µM); against Haemophilus influenzae [25] it was 8 µg/mL (≈ 20.2 µM); in the experiment with Aggregatibacter segnis it was 0.06 µg/mL (≈ 0.152 µM); against Haemophilus influenzae [8], 1 µg/mL (≈ 2.53 µM); with Haemophilus influenzae [9] it was 1 µg/mL (≈ 2.53 µM). Also, the MIC in the experiment with Haemophilus influenzae [10] is 1 µg/mL (≈ 2.53 µM); against Haemophilus influenzae [11], 8 µg/mL (≈ 20.2 µM); in the experiment on Haemophilus influenzae [12], 2 µg/mL (≈ 5.06 µM); against Haemophilus influenzae [13], 16 µg/mL (≈ 40.5 µM); with Haemophilus influenzae [14], 8 µg/mL (≈ 20.2 µM); in [15] it was 0.016 µg/mL (≈ 0.0405 µM). In addition, the MIC in the experiment with Haemophilus haemolyticus [16] was found to be 0.12 µg/mL (≈ 0.303 µM); against Haemophilus influenzae [26] it was 2 µg/mL (≈ 5.06 µM); in the experiment with Haemophilus influenzae [27] it was 0.25 µg/mL (≈ 0.632 µM); in experiment [17], 0.12 µg/mL (≈ 0.303 µM); against Haemophilus influenzae [18], 8 µg/mL (≈ 20.2 µM); against Haemophilus influenzae [19], 2 µg/mL (≈ 5.06 µM). Further, the MIC worked out at 2 µg/mL (≈ 5.06 µM) in the experiment on Haemophilus haemolyticus [20], 16 µg/mL (≈ 40.5 µM) against Haemophilus influenzae [21], 0.12 µg/mL (≈ 0.303 µM) in experiment [22] and 0.016 µg/mL (≈ 0.0405 µM) in experiment [23].

For `C[C@@H]1O[C@@H]1P(=O)(O)O` [FOSFOMYCIN], the MIC in the experiment with Haemophilus influenzae [1] was 2 µg/mL (≈ 14.5 µM); in the experiment with Haemophilus influenzae [2], 0.06 µg/mL (≈ 0.435 µM); against Haemophilus influenzae [24] it was 2 µg/mL (≈ 14.5 µM); against Haemophilus influenzae [3], 0.12 µg/mL (≈ 0.869 µM); with Haemophilus influenzae [25], 1 µg/mL (≈ 7.24 µM); in the experiment on Haemophilus influenzae [11], 256 µg/mL (≈ 1850 µM). Also, the MIC in the experiment on Haemophilus influenzae [26] and against Haemophilus influenzae [27] was 2 µg/mL (≈ 14.5 µM) in each case.

As for `CO[C@H]1/C=C/O[C@@]2(C)Oc3c(C)c(O)c4c(O)c(c(/C=N/N5CCN(C)CC5)c(O)c4c3C2=O)NC(=O)/C(C)=C\C=C\[C@H](C)[C@H](O)[C@@H](C)[C@@H](O)[C@@H](C)[C@H](OC(C)=O)[C@@H]1C` [RIFAMPIN], the MIC against Haemophilus influenzae [1] is more than 128 µg/mL; in the experiment with Haemophilus influenzae [2], 0.5 µg/mL (≈ 0.608 µM); in the experiment with Haemophilus influenzae [24], more than 128 µg/mL; in the experiment on Haemophilus influenzae [3], 0.25 µg/mL (≈ 0.304 µM); with Haemophilus influenzae [25] it was more than 128 µg/mL; in the experiment with Haemophilus influenzae [11], 0.5 µg/mL (≈ 0.608 µM). Further, the MIC was more than 128 µg/mL in the experiment on Haemophilus influenzae [26] and 0.5 µg/mL (≈ 0.608 µM) with Haemophilus influenzae [27].

(Values after ChEMBL document CHEMBL1145480, “Horizontal gene transfer of ftsI, encoding penicillin-binding protein 3, in Haemophilus influenzae” (2007).)
